# High-throughput results as filed in PubChem BioAssay.
# Rows were chosen to be rich in hits. Some 1.2% of all compounds tested hit in one or more screens of this group.
# Efa HMGR inh = blocks class II HMG-CoA reductase of Enterococcus faecalis | actives 0.41% (n = 190,000) | inhibition, % at 10 µM | AID 1066 | purified E. faecalis HMGR, NADPH absorbance 340 nm kinetic;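 active = inhibition above a set limit, the median over all tested compounds plus 3 SD, cut at about 9.5% in these data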;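 also: enzyme runs in reverse so mevalonate oxidation gives rising NADPH absorbance; 0% = complete reaction with DMSO and 100% = background rate lacking mevalonate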
# INS promoter inh = TRM-6 insulin promoter activity inhibition. actives 0.9% (n = 130,000). TRM-6 cells (human fetal islet line), insulin promoter-eGFP reporter, imaging; reporter expression induced with tamoxifen. inhibition, % at 2 µM;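 active = inhibition above the mean plus 3 SD, with well images judged a real hit on visual review, cut at about 60% in these data, passing the limit was not always enough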
# TNAP inh no acc = TNAP (human) inhibition, acceptor-free conditions; P05186; purified TNAP, CDP-star luminescence, 30 min; inhibition, % at 20 µM; actives 0.26% (n = 200,000); AID 1012;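 active = tissue-nonspecific alkaline phosphatase inhibition above about 50% at 20 µM in the single-dose screen, limit read from the data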;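 also: 0% = DMSO negative control and 100% = EDTA positive control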
# Target sequence (P05186 whole entry, looked up): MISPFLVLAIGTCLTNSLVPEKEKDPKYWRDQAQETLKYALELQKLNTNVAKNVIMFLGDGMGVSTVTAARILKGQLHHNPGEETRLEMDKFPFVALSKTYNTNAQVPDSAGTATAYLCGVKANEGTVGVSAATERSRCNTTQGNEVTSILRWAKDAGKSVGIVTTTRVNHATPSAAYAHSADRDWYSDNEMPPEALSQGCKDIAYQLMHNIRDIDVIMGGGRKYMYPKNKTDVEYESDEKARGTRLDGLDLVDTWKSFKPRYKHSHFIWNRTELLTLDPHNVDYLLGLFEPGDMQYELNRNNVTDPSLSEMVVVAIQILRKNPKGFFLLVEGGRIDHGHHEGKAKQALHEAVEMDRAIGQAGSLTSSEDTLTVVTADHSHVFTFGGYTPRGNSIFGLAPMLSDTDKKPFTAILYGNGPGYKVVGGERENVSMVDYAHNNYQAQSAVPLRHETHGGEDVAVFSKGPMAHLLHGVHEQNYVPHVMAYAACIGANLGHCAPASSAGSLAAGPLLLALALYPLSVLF
# TNAP inh hi DEA = inhibitors of human TNAP at high phosphate acceptor concentration; P05186; purified TNAP, CDP-star luminescence, 1 M DEA; inhibition, % at 20 µM; actives 0.03% (n = 200,000); AID 1135;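 active = over 50% inhibition of tissue-nonspecific alkaline phosphatase at 20 µM in the single-dose screen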;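 also: plate controls were DMSO wells for no effect and EDTA-quenched wells as full inhibition for full effect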
# TNAP act hiacc = increases human TNAP activity under high phosphate acceptor concentration; purified TNAP, CDP-star luminescence, 1 M DEA, 30 min; hits give high values; 0 = EDTA background, 1 = DMSO-only activity; activation factor at 20 µM; 200,000 tested, under 10 active;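 active = activation factor at least 2 at 20 µM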
#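 Assay system: human TNAP; Input: enzyme diluted 1/800 final; Reagent: CDP-star luminogenic substrate at 100 µM final; Timing: 30 min, room temperature; Signal: luminescence; Evaluation: TNAP activation factor scaled between EDTA and DMSO control wells.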
# Starred values were filed as active, the others as inactive; x = no result shown.
SMILES,Efa HMGR inh,INS promoter inh,TNAP inh no acc,TNAP inh hi DEA,TNAP act hiacc
O=C(/C=C/NNC(=O)c1ccccc1)c1ccc([N+](=O)[O-])cc1,1,60,13,32,0.7
CCN(CC)C(=O)c1ccc(/C=C/c2c[nH]c3ccccc23)[n+](C)c1,-4,-17,18,21,0.8
CCc1nn(-c2ccccc2)c(N)c1C#N,-3,60*,-12,-7,1.1
Cc1cccc(C(=O)NNC(=O)c2ccc(-c3ccccc3)cc2)c1,-3,-37,-32,-7,1.1
CC1CN(C)C(C)C/C1=N\Oc1ccc([N+](=O)[O-])cc1 (stereo unspecified),-4,14,-4,-2,1
NC(=O)C1=C[C@@H](c2ccc(Br)cc2)C[C@@H](OCCCCO)O1,-2,x,-8,-4,1
COc1ccc(Cn2c(C)c(C)c(C#N)c2NC(=O)Nc2ccc(Cl)cc2)cc1,11*,-19,-10,-5,1
C[C@](N)(Cc1ccc(O)c(O)c1)C(=O)O,-6,43,54*,5,1
COc1cccc(C(=O)N2C(C(=O)O)CSC2c2ccccc2Cl)c1 (stereo unspecified),0,29,-3,-1,1
CN(C)/C=C/c1oc2ccc(O)cc2c1[N+](=O)[O-],-3,-10,48,52*,0.5
CCN1C/C(=C/c2cccc([N+](=O)[O-])c2)C(=O)/C(=C/c2cccc([N+](=O)[O-])c2)C1,-6,100*,-10,-5,1.1
N#CC(C#N)=C(N)CSc1cccc[n+]1[O-],-4,0,-12,-3,1
CCC(=O)N1CCc2cc(S(=O)(=O)CCC(=O)Nc3ccc(C)cn3)ccc21,-5,x,-6,-7,1.1
CSc1n[nH]c(NCc2cccs2)n1,0,57,56*,-5,1
O=C(Nc1cccc([N+](=O)[O-])c1)C1CC(=O)N(C2CCCCC2)C1 (stereo unspecified),-10,x,-5,-2,1
Nc1nc(Cl)nc2c1ncn2[C@@H]1O[C@H](CO)[C@@H](O)[C@H]1O,-6,38,-7,0,1
Cc1onc(-c2ccccc2Cl)c1C(=O)Nc1cccc(-c2nc3ncccn3c2C)c1,-4,82*,-12,-3,1
CCOc1cc(CO)c(Br)cc1OCC(=O)O,2,-50,-6,-2,1
FC(F)(F)c1cc(-c2ccccc2)nc2nc(N3CCOCC3)sc12,-1,-25,-7,-2,1
CCCC(=O)Nc1sc(C(=O)Nc2cccc(N)c2)c(C)c1C(=O)OC,17*,x,-8,-8,1.1
CC(C)(C)SCCNC(=O)Nc1ccccc1,-5,14,-6,-1,1
O=C(c1cnccn1)N1CCc2ccccc2C1,3,x,-11,-4,1
CCOc1nc(NCCO)nc(Nc2ccccc2F)n1,-4,23,-4,-1,1
c1nc(NC2CCCCC2)c2[nH]cnc2n1,2,-21,-50,-7,1.1
Cc1nc2c3cnn(-c4ccccc4)c3ncn2n1,-5,8,54*,-2,1
SMILES,Efa HMGR inh,INS promoter inh,TNAP inh no acc,TNAP inh hi DEA,TNAP act hiacc
O=C(O)c1cc(-c2ccco2)nc2ccc(Br)cc12,-5,77*,-5,-2,1
CCOCC(=O)OCC(=O)Nc1cc(OC)c([N+](=O)[O-])cc1C,21*,-64,-8,-2,1
Cc1ccc(NS(=O)(=O)c2ccc(OCC(=O)Nc3cccc([N+](=O)[O-])c3)c(C)c2)cc1,-3,4,-10,-6,1.1
O=C1/C(=C\c2ccc(O)c(O)c2)C(c2ccccc2)=NN1c1ccccc1,-3,11,88*,38,0.6
CC1(C)CC(NC(=O)CCC2CCCC2)CC(C)(C)N1,2,52,-9,-7,1.1
CCN(CC)C(=O)c1cnn(-c2ccccc2)c1NC(=O)c1ccco1,2,-3,-5,0,1
CCCCn1c(=O)c2ccccc2c2ccccc2c1=O,32*,50,-7,0,1
CN(c1ccc(C(=O)N2CCCCC2)cc1)S(=O)(=O)c1ccccc1,31*,47,-5,1,1
COc1cccc(OC)c1C(=O)NC(=S)Nc1cc(-c2nc3ccccc3[nH]2)ccc1Cl,-2,43,-5,6,0.9
